Measurements: ChEMBL document CHEMBL2434844, “Synthesis, antimicrobial, antioxidant activities of novel 6-aryl-5-cyano thiouracil derivatives” (Eur J Med Chem, 2013)
Converted amounts (≈) assume the structure as drawn. The source made the active and inactive calls. The rule behind the calls is not given here.

Experiments:
Type in all cases: functional
[1] = test system: Bacillus cereus; assay: Antibacterial activity against Bacillus cereus ATCC 14579 at 10 mg/disc after 48 hrs by disc-diffusion method
Procedure, shortened: (§1)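 Disc diffusion per Bauer method under NCCLS conditions on nutrient agar/Mueller-Hinton agar. Compound dissolved in sterile DMSO at 10 mg/mL, filtered 0.2 µm, stored frozen at -15 °C; 10 mg/disc in DMSO applied. DMSO control. Inhibition zone diameter measured in mm after 48 h incubation at 28 °C.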

[2] = test system: Staphylococcus aureus; assay: Antibacterial activity against Staphylococcus aureus ATCC 12600 after 24 hrs by microdilution technique
Procedure, shortened: (§2)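 MIC by agar microdilution on Mueller-Hinton agar per NCCLS 1997. Bacteria subcultured overnight at 37 °C on MHA, Candida on SDA at 35 °C for 24-48 h, each passaged at least twice. Incubated 37 °C in humid chamber, read after 24 h.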

[3] = test system: Candida albicans; assay: Antifungal activity against Candida albicans ATCC 26555 at 10 mg/disc after 48 hrs by disc-diffusion method; procedure, shortened: as §1
[4] = test system: Staphylococcus aureus; assay: Antibacterial activity against Staphylococcus aureus ATCC 12600 at 10 mg/disc after 48 hrs by disc-diffusion method; procedure, shortened: as §1
[5] = test system: Escherichia coli; assay: Antibacterial activity against Escherichia coli ATCC 11775 after 24 hrs by microdilution technique; procedure, shortened: as §2
[6] = test system: Candida albicans; assay: Antifungal activity against Candida albicans ATCC 26555 after 24 hrs by microdilution technique; procedure, shortened: as §2
[7] = test system: Aspergillus flavus; assay: Antifungal activity against Aspergillus flavus ATCC 11495 after 24 hrs by microdilution technique
[8] = test system: Escherichia coli; assay: Antibacterial activity against Escherichia coli ATCC 11775 at 10 mg/disc after 48 hrs by disc-diffusion method; procedure, shortened: as §1
[9] = test system: Bacillus cereus; assay: Antibacterial activity against Bacillus cereus ATCC 14579 after 24 hrs by microdilution technique; procedure, shortened: as §2
[10] = test system: Aspergillus flavus; assay: Antifungal activity against Aspergillus flavus ATCC 11495 at 10 mg/disc after 48 hrs by disc-diffusion method; procedure, shortened: as §1

Structure (SMILES): N#Cc1c(-c2ccc(Br)cc2)[nH]c(=S)n2c(=O)[nH]nc12
- diameter of the inhibition zone (DIZ) [1]: inactive
- MIC ([2]; ATCC 12600, 24 h): 64 µg/mL (≈ 184 µM)
- diameter of the inhibition zone (DIZ) [3]: inactive
- diameter of the inhibition zone (DIZ) [4]: 11 mm
- MIC ([5]; DSM 30083 = JCM 1649): inactive
- MIC [6]: inactive
- MIC [7]: inactive
- diameter of the inhibition zone (DIZ) ([8]; DSM 30083 = JCM 1649): inactive
- MIC [9]: inactive
- diameter of the inhibition zone (DIZ) [10]: inactive

Structure (SMILES): COc1cc(-c2[nH]c(=S)n3ncnc3c2C#N)cc(OC)c1OC
- diameter of the inhibition zone (DIZ) [1]: 5 mm
- MIC ([2]; ATCC 12600, 24 h): 128 µg/mL (≈ 373 µM)
- diameter of the inhibition zone (DIZ) [3]: 8 mm
- diameter of the inhibition zone (DIZ) [4]: 7 mm
- MIC ([5]; DSM 30083 = JCM 1649, 24 h): 128 µg/mL (≈ 373 µM)
- MIC ([6]; ATCC 26555, 24 h): 128 µg/mL (≈ 373 µM)
- MIC ([7]; ATCC 11495, 24 h): 256 µg/mL (≈ 746 µM)
- diameter of the inhibition zone (DIZ) [8]: 6 mm
- MIC ([9]; ATCC 14579, 24 h): 128 µg/mL (≈ 373 µM)
- diameter of the inhibition zone (DIZ) [10]: 7 mm

Structure (SMILES): N#Cc1c(-c2ccc(Br)cc2)[nH]c(=S)n2c(=S)[nH]nc12
- diameter of the inhibition zone (DIZ) [1]: 10 mm
- MIC [2]: inactive
- diameter of the inhibition zone (DIZ) [3]: 12 mm
- diameter of the inhibition zone (DIZ) [4]: inactive
- MIC ([5]; DSM 30083 = JCM 1649, 24 h): 64 µg/mL (≈ 176 µM)
- MIC ([6]; ATCC 26555, 24 h): 32 µg/mL (≈ 87.9 µM)
- MIC [7]: inactive
- diameter of the inhibition zone (DIZ) [8]: 11 mm
- MIC ([9]; ATCC 14579, 24 h): 64 µg/mL (≈ 176 µM)
- diameter of the inhibition zone (DIZ) [10]: inactive

Structure (SMILES): Cc1cc(C)n(-c2nc(=S)[nH]c(-c3ccc(F)cc3)c2C#N)n1
- diameter of the inhibition zone (DIZ) [1]: 12 mm
- MIC ([2]; ATCC 12600, 24 h): 32 µg/mL (≈ 98.3 µM)
- diameter of the inhibition zone (DIZ) [3]: inactive
- diameter of the inhibition zone (DIZ) [4]: 13 mm
- MIC ([5]; DSM 30083 = JCM 1649, 24 h): 32 µg/mL (≈ 98.3 µM)
- MIC [6]: inactive
- MIC [7]: inactive
- diameter of the inhibition zone (DIZ) [8]: 11 mm
- MIC ([9]; ATCC 14579, 24 h): 32 µg/mL (≈ 98.3 µM)
- diameter of the inhibition zone (DIZ) [10]: inactive

Structure (SMILES): N#Cc1c(-c2ccc(Br)cc2)[nH]c(=S)n2cnnc12
- diameter of the inhibition zone (DIZ) [1]: 17 mm
- MIC ([2]; ATCC 12600, 24 h): 16 µg/mL (≈ 48.2 µM)
- diameter of the inhibition zone (DIZ) [3]: 16 mm
- diameter of the inhibition zone (DIZ) [4]: 21 mm
- MIC ([5]; DSM 30083 = JCM 1649, 24 h): 16 µg/mL (≈ 48.2 µM)
- MIC ([6]; ATCC 26555, 24 h): 16 µg/mL (≈ 48.2 µM)
- MIC ([7]; ATCC 11495, 24 h): 16 µg/mL (≈ 48.2 µM)
- diameter of the inhibition zone (DIZ) [8]: 12 mm
- MIC ([9]; ATCC 14579, 24 h): 16 µg/mL (≈ 48.2 µM)
- diameter of the inhibition zone (DIZ) [10]: 17 mm

Structure (SMILES): N#Cc1c(-c2ccc(F)cc2)[nH]c(=S)n2ncnc12
- diameter of the inhibition zone (DIZ) [1]: 6 mm
- MIC ([2]; ATCC 12600, 24 h): 128 µg/mL (≈ 472 µM)
- diameter of the inhibition zone (DIZ) [3]: 8 mm
- diameter of the inhibition zone (DIZ) [4]: 7 mm
- MIC ([5]; DSM 30083 = JCM 1649, 24 h): 128 µg/mL (≈ 472 µM)
- MIC ([6]; ATCC 26555, 24 h): 128 µg/mL (≈ 472 µM)
- MIC ([7]; ATCC 11495, 24 h): 256 µg/mL (≈ 944 µM)
- diameter of the inhibition zone (DIZ) [8]: 8 mm
- MIC ([9]; ATCC 14579, 24 h): 128 µg/mL (≈ 472 µM)
- diameter of the inhibition zone (DIZ) [10]: 7 mm

Structure (SMILES): N#Cc1c(N/N=C/c2ccc(F)cc2)nc(=S)[nH]c1-c1ccc(F)cc1
- diameter of the inhibition zone (DIZ) [1]: 16 mm
- MIC ([2]; ATCC 12600, 24 h): 32 µg/mL (≈ 87.1 µM)
- diameter of the inhibition zone (DIZ) [3]: 15 mm
- diameter of the inhibition zone (DIZ) [4]: 19 mm
- MIC ([5]; DSM 30083 = JCM 1649, 24 h): 32 µg/mL (≈ 87.1 µM)
- MIC ([6]; ATCC 26555, 24 h): 32 µg/mL (≈ 87.1 µM)
- MIC ([7]; ATCC 11495, 24 h): 32 µg/mL (≈ 87.1 µM)
- diameter of the inhibition zone (DIZ) [8]: 12 mm
- MIC ([9]; ATCC 14579, 24 h): 32 µg/mL (≈ 87.1 µM)
- diameter of the inhibition zone (DIZ) [10]: 14 mm

Structure (SMILES): COc1cc(-c2[nH]c(=S)n3nc(C)nc3c2C#N)cc(OC)c1OC
- diameter of the inhibition zone (DIZ) [1]: 6 mm
- MIC ([2]; ATCC 12600, 24 h): 128 µg/mL (≈ 358 µM)
- diameter of the inhibition zone (DIZ) [3]: 8 mm
- diameter of the inhibition zone (DIZ) [4]: 6 mm
- MIC ([5]; DSM 30083 = JCM 1649, 24 h): 128 µg/mL (≈ 358 µM)
- MIC ([6]; ATCC 26555, 24 h): 128 µg/mL (≈ 358 µM)
- MIC ([7]; ATCC 11495, 24 h): 256 µg/mL (≈ 716 µM)
- diameter of the inhibition zone (DIZ) [8]: 7 mm
- MIC ([9]; ATCC 14579, 24 h): 128 µg/mL (≈ 358 µM)
- diameter of the inhibition zone (DIZ) [10]: 7 mm

Structure (SMILES): Cc1nnc2c(C#N)c(-c3ccc(Br)cc3)[nH]c(=S)n12
- diameter of the inhibition zone (DIZ) [1]: inactive
- MIC [2]: inactive
- diameter of the inhibition zone (DIZ) [3]: inactive
- diameter of the inhibition zone (DIZ) [4]: inactive
- MIC ([5]; DSM 30083 = JCM 1649): inactive
- MIC [6]: inactive
- MIC [7]: inactive
- diameter of the inhibition zone (DIZ) ([8]; DSM 30083 = JCM 1649): inactive
- MIC [9]: inactive
- diameter of the inhibition zone (DIZ) [10]: inactive

Structure (SMILES): N#Cc1c(-c2ccc(Br)cc2)[nH]c(=S)n2c(=O)c(=O)[nH]nc12
- diameter of the inhibition zone (DIZ) [1]: inactive
- MIC ([2]; ATCC 12600, 24 h): 32 µg/mL (≈ 85.1 µM)
- diameter of the inhibition zone (DIZ) [3]: inactive
- diameter of the inhibition zone (DIZ) [4]: 13 mm
- MIC ([5]; DSM 30083 = JCM 1649): inactive
- MIC [6]: inactive
- MIC ([7]; ATCC 11495, 24 h): 16 µg/mL (≈ 42.5 µM)
- diameter of the inhibition zone (DIZ) ([8]; DSM 30083 = JCM 1649): inactive
- MIC [9]: inactive
- diameter of the inhibition zone (DIZ) [10]: 17 mm

Structure (SMILES): Cc1nc2c(C#N)c(-c3ccc(F)cc3)[nH]c(=S)n2n1
- diameter of the inhibition zone (DIZ) [1]: 5 mm
- MIC ([2]; ATCC 12600, 24 h): 128 µg/mL (≈ 449 µM)
- diameter of the inhibition zone (DIZ) [3]: 8 mm
- diameter of the inhibition zone (DIZ) [4]: 7 mm
- MIC ([5]; DSM 30083 = JCM 1649, 24 h): 128 µg/mL (≈ 449 µM)
- MIC ([6]; ATCC 26555, 24 h): 128 µg/mL (≈ 449 µM)
- MIC ([7]; ATCC 11495, 24 h): 256 µg/mL (≈ 897 µM)
- diameter of the inhibition zone (DIZ) [8]: 7 mm
- MIC ([9]; ATCC 14579, 24 h): 128 µg/mL (≈ 449 µM)
- diameter of the inhibition zone (DIZ) [10]: 7 mm
